ChEMBL document CHEMBL4396921, “Synthesis and Biological Activity of Peptide α-Ketoamide Derivatives as Proteasome Inhibitors” (ACS Med Chem Lett, 2019)
Residues, ends and D or L forms follow the SMILES beside them. *: point of attachment. Cbz = O=C(OCc1ccccc1)*

Tests used:
[1] = target: T1, Proteasome Macropain subunit MB1 (Homo sapiens, UniProt P28074); assay: Inhibition of 20S proteosome beta 5 purified from human HCT116 cells using Suc-LLVY-AMC as substrate incubated for 30 to 120 mins by fluorimetry
T1 sequence (P28074 whole entry): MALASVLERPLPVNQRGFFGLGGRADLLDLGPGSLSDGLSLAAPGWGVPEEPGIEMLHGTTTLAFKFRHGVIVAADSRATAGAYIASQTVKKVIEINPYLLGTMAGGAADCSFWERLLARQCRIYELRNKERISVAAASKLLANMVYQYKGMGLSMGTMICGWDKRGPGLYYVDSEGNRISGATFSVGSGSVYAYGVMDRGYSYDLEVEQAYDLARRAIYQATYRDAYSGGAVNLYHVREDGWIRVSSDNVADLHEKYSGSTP
Summary of the method: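 Semipurified proteasomes were pretreated with compound at 0.01–100 μM in activity buffer. Fluorogenic AMC substrates were used: Z-LLE-AMC for PGPH (β1), Boc-LRR-AMC for T-L (β2) and Suc-LLVY-AMC for ChT-L (β5). IC50 reported as mean ± SEM of three independent experiments.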

HCT-116 [2] = assay: Antiproliferative activity against human HCT116 cells assessed as reduction in cell viability incubated for 72 hrs by MTT assay; type: functional, cell-based; conditions: HCT-116, 72 h
Summary of the method: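 HCT116 human colorectal carcinoma cells exposed to compounds at 0.1–100 μM. IC50 for proliferation reported as mean ± SEM of three independent experiments.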

HCT-116 [3] = assay: Induction of apoptosis in human HCT116 cells assessed as viable cells at 1 uM incubated for 48 hrs by annexin-V FITC and propidium iodide staining based flow cytometry relative to control; type: functional; conditions: HCT-116, 48 h, read-out: Activity
Summary of the method: (§1)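 HCT116 tumour cells cultured 48 or 72 h with or without compound at 1 μM. Cells were stained with Annexin V and propidium iodide. Annexin V+/PI− was scored as early apoptotic and Annexin V+/PI+ as late apoptotic. Percentages of cells were read from dot plots, with three experiments run.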

HCT-116 [4] = assay: Induction of apoptosis in human HCT116 cells assessed as early apoptotic cells at 1 uM incubated for 48 hrs by annexin-V FITC and propidium iodide staining based flow cytometry relative to control; type: functional; summary of the method: as §1
HCT-116 [5] = assay: Induction of apoptosis in human HCT116 cells assessed as late apoptotic cells at 1 uM incubated for 48 hrs by annexin-V FITC and propidium iodide staining based flow cytometry relative to control; type: functional; summary of the method: as §1
HCT-116 [6] = assay: Induction of apoptosis in human HCT116 cells assessed as necrotic cells at 1 uM incubated for 48 hrs by annexin-V FITC and propidium iodide staining based flow cytometry relative to control; type: functional; summary of the method: as §1
HCT-116 [7] = assay: Induction of apoptosis in human HCT116 cells assessed as viable cells at 1 uM incubated for 72 hrs by annexin-V FITC and propidium iodide staining based flow cytometry relative to control; type: functional; conditions: HCT-116, 72 h, read-out: Activity; summary of the method: as §1
HCT-116 [8] = assay: Induction of apoptosis in human HCT116 cells assessed as early apoptotic cells at 1 uM incubated for 72 hrs by annexin-V FITC and propidium iodide staining based flow cytometry relative to control; type: functional; summary of the method: as §1
HCT-116 [9] = assay: Induction of apoptosis in human HCT116 cells assessed as late apoptotic cells at 1 uM incubated for 72 hrs by annexin-V FITC and propidium iodide staining based flow cytometry relative to control; type: functional; summary of the method: as §1
HCT-116 [10] = assay: Induction of apoptosis in human HCT116 cells assessed as necrotic cells at 1 uM incubated for 72 hrs by annexin-V FITC and propidium iodide staining based flow cytometry relative to control; type: functional; summary of the method: as §1
Homo sapiens [11] = organism: Homo sapiens; assay: Selectivity ratio of IC50 of 20S proteosome beta 1 purified from human HCT116 cells to IC50 of 20S proteosome beta 5 purified from human HCT116 cells
Homo sapiens [12] = organism: Homo sapiens; assay: Selectivity ratio of IC50 of 20S proteosome beta 2 purified from human HCT116 cells to IC50 of 20S proteosome beta 5 purified from human HCT116 cells
Homo sapiens [13] = organism: Homo sapiens; assay: Selectivity index, ratio of IC50 of 20S proteosome beta 1 purified from human HCT116 cells to IC50 of 20S proteosome beta 2 purified from human HCT116 cells
Homo sapiens [14] = organism: Homo sapiens; assay: Selectivity index, ratio of IC50 of 20S proteosome beta 5 purified from human HCT116 cells to IC50 of 20S proteosome beta 2 purified from human HCT116 cells

With `CC(C)C[C@H](NC(=O)OCc1ccccc1)C(=O)N[C@@H](Cc1ccccc1)C(O)C(=O)NCc1ccccc1` (stereo not given in full) the IC50 [1] was greater than 100 µM.

`CC(C)CNC(=O)C(=O)[C@H](CC(C)C)NC(=O)[C@H](CC(C)C)NC(=O)[C@H](CC(C)C)NC(=O)OCc1ccccc1` gave an IC50 [1] of 0.012 µM, an IC50 (HCT-116 [2]) of 0.81 µM and a viability at 1 µM (HCT-116 [3]) of 55.4%. The Activity (HCT-116 [4]) was 20.7%, the Activity (HCT-116 [5]) was 22.3% and the Activity (HCT-116 [6]) was 1.53%. It also gave a viability at 1 µM (HCT-116 [7]) of 48.8%, an Activity (HCT-116 [8]) of 10.5% and an Activity (HCT-116 [9]) of 38.8%. The Activity (HCT-116 [10]) was 1.91%.

Work on `CC(C)C[C@H](NC(=O)OCc1ccccc1)C(=O)N[C@@H](CC(C)C)C(=O)N[C@@H](CC(C)C)C(=O)C(=O)NCc1ccccc1` yielded an IC50 [1] of 0.014 µM and an IC50 (HCT-116 [2]) of 0.78 µM.

Molecule `CC(C)C[C@H](NC(=O)OCc1ccccc1)C(=O)N[C@@H](CC(C)C)C(=O)C(=O)NCc1ccccc1` has an IC50 [1] of 0.92 µM and an IC50 (HCT-116 [2]) of 8.6 µM.

Work on `CC(C)C[C@H](NC(=O)OCc1ccccc1)C(=O)N[C@@H](CC(N)=O)C(O)C(=O)NCc1ccccc1` (stereo not given in full) yielded an IC50 [1] greater than 100 µM.

`CC(C)C[C@H](NC(=O)OCc1ccccc1)C(=O)N[C@@H](CC(C)C)C(O)C(=O)NCc1ccccc1` (stereo not given in full) gave an IC50 [1] of 50.2 µM.

Work on `CC(C)C[C@H](NC(=O)OCc1ccccc1)C(=O)N[C@@H](CC(N)=O)C(=O)C(=O)NCc1ccccc1` yielded an IC50 [1] greater than 100 µM.

Molecule `CC(C)C[C@H](NC(=O)OCc1ccccc1)C(=O)N[C@@H](Cc1ccccc1)C(=O)C(=O)NCc1ccccc1` has an IC50 [1] of 51.1 µM.

`CC(C)C[C@H](NC(=O)OCc1ccccc1)C(=O)N[C@@H](C(C)C)C(O)C(=O)NCc1ccccc1` (stereo not given in full) gave an IC50 [1] of 82.1 µM.

Molecule `CC(C)C[C@H](NC(=O)OCc1ccccc1)C(=O)N[C@@H](CC(C)C)C(=O)N[C@@H](CC(C)C)C(O)C(=O)NCc1ccccc1` (stereo not given in full) has an IC50 [1] of 0.53 µM.

`CC(C)C[C@H](NC(=O)OCc1ccccc1)C(=O)N[C@@H](Cc1ccc(O)cc1)C(=O)C(=O)NCc1ccccc1` showed an IC50 [1] of 12.4 µM and an IC50 (HCT-116 [2]) greater than 100 µM.

In the case of `CC(C)C[C@H](NC(=O)OCc1ccccc1)C(=O)N[C@@H](Cc1cccc2ccccc12)C(O)C(=O)NCc1ccccc1` (stereo not given in full), the IC50 [1] is reported as greater than 100 µM.

With `CC(C)C[C@H](NC(=O)OCc1ccccc1)C(=O)N[C@@H](CC(C)C)C(=O)N[C@@H](CC(C)C)C(=O)C(=O)Nc1cccc2ccccc12` the IC50 [1] was 0.007 µM, the IC50 (HCT-116 [2]) was less than 0.1 µM and the Ratio IC50 (Homo sapiens [11]) was 8200. It also gave a viability at 1 µM (HCT-116 [3]) of 45.1%, an Activity (HCT-116 [4]) of 22.6% and an Activity (HCT-116 [5]) of 29.5%. It also gave an Activity (HCT-116 [6]) of 2.77%, a viability at 1 µM (HCT-116 [7]) of 27.1% and an Activity (HCT-116 [8]) of 11.3%. The Activity (HCT-116 [9]) was 59.4%, the Activity (HCT-116 [10]) was 2.29% and the Ratio IC50 (Homo sapiens [12]) was greater than 14200.

Molecule `CC(C)CNC(=O)C(O)[C@H](CC(C)C)NC(=O)[C@H](CC(C)C)NC(=O)[C@H](CC(C)C)NC(=O)OCc1ccccc1` (stereo not given in full) has an IC50 [1] greater than 100 µM.

With `CC(C)C[C@H](NC(=O)OCc1ccccc1)C(=O)N[C@@H](CC(C)C)C(=O)N[C@@H](CC(C)C)C(=O)C(=O)N1CCc2ccccc2C1` the IC50 [1] was 0.77 µM.

Work on `CC(C)C[C@H](NC(=O)OCc1ccccc1)C(=O)N[C@@H](CC(C)C)C(=O)N[C@@H](CC(C)C)C(O)C(=O)N1CCc2ccccc2C1` (stereo not given in full) yielded an IC50 [1] greater than 100 µM.

`CC(C)C[C@H](NC(=O)OCc1ccccc1)C(=O)N[C@@H](CC(C)C)C(=O)N[C@@H](CC(C)C)C(O)C(=O)Nc1cccc2ccccc12` (stereo not given in full) showed an IC50 [1] of 8.1 µM.

`CC(C)C[C@H](NC(=O)OCc1ccccc1)C(=O)N[C@@H](CC(C)C)C(=O)N[C@@H](CC(C)C)C(=O)C(=O)NCc1ccc(F)cc1` gave an IC50 [1] of 0.056 µM and an IC50 (HCT-116 [2]) of 0.93 µM.

For `CC(C)C[C@@H](C=O)NC(=O)[C@H](CC(C)C)NC(=O)[C@H](CC(C)C)NC(=O)OCc1ccccc1` [MG-132] (Cbz-Leu-Leu-Leu-aldehyde), the IC50 (HCT-116 [2]) was 0.82 µM.

Work on `CC(C)C[C@H](NC(=O)OCc1ccccc1)C(=O)N[C@H](C(=O)C(=O)NCc1ccccc1)C(C)C` yielded an IC50 [1] of 63.3 µM, a Ratio IC50 (Homo sapiens [13]) of 7 and a Ratio IC50 (Homo sapiens [14]) of 30.

In the case of `CC(C)C[C@H](NC(=O)OCc1ccccc1)C(=O)N[C@@H](CC(C)C)C(=O)N[C@@H](CC(C)C)C(O)C(=O)NCc1ccc(F)cc1` (stereo not given in full), the IC50 [1] is reported as greater than 100 µM.

For `CC(C)C[C@H](NC(=O)OCc1ccccc1)C(=O)N[C@@H](CC(C)C)C(=O)N[C@@H](CC(C)C)C(=O)C(=O)N1CCOCC1`, the IC50 [1] was 0.48 µM.

`CC(C)C[C@H](NC(=O)OCc1ccccc1)C(=O)N[C@@H](Cc1ccc(O)cc1)C(O)C(=O)NCc1ccccc1` (stereo not given in full) showed an IC50 [1] of 70.4 µM.

`CC(C)C[C@H](NC(=O)OCc1ccccc1)C(=O)N[C@@H](CC(C)C)C(=O)N[C@@H](CC(C)C)C(O)C(=O)N1CCOCC1` (stereo not given in full) was tested, and the IC50 [1] was greater than 100 µM.
